As a reminder, the aqueous solubility is how much of the substance goes into solution per volume. High values mean a readily soluble substance, low ones a poorly soluble substance. What is called IC50 is the midpoint of a concentration-inhibition curve.

The values below come from paper PMC4351917 (Journal of medicinal chemistry, 2014).

For data set [1], the system named is SW480 (colon carcinoma). Briefly: MTT cytotoxicity assay, SW480. Particulars: SW480 cells. Format: cell-based, human. The gist of the method:
(§1)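 Adherent cells grown in MEM with 10% FBS, pyruvate, NEAA and glutamine, without antibiotics. Seeded per well at 1.0 × 10³ for CH1 and 2.0 × 10³ for SW480, then settled for 24 h. Serial dilutions of test compound in medium were applied for 96 h continuous exposure at 37 °C. MTT was added for 4 h, formazan dissolved in DMSO, and read at 550 nm (ref 690 nm). IC₅₀ was interpolated from concentration–effect curves, ≥3 independent experiments in triplicate.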
On the technique in general: Formazan colour is commonly taken as a measure of viable cells.

Data set [2] can be described thus: General toxicity in the animal experiments. Particulars: all in vivo experiments, 10-30 mg/kg i.p., mice. In short, it runs like this: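 Test compound in water, given i.p. L1210 model: female DBA/2J × Balb/c SCID F1 mice, 1 × 10⁵ cells i.p. on day 0, dosed 10, 20, 30 mg/kg on days 1, 5, 9, with daily observation and body weight. CT-26 model: female Balb/c mice aged 6–8 weeks, 5 × 10⁵ cells s.c. into the flank, 30 mg/kg on days 4, 7, 11, 14, with daily distress checks.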

Data set [3] can be described thus: Aqueous solubility. Format: physicochemical. Particulars: water.
Data set [4] in a line: Stability in aqueous media under physiologically relevant conditions. Format: physicochemical. The note with it: PBS (pH 7.4 and 6.0), 37 °C, 0.5 mM. In short, it runs like this: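 Each complex (0.5 mM) was incubated at 37 °C for 24 h in water, PBS pH 7.4, PBS pH 6.0 and 0.05 M HCl (pH 1.5). Samples taken at 1 and 24 h were analysed by isocratic RP-HPLC on a C18 column at 25 °C, with 0.1% TFA water/MeOH adjusted for elution within 15 min and UV detection at 210 nm.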

Data set [5] relates to L1210 murine leukemia cells. Description: Antileukemic activity in vivo. On the set-up: species or system female DBA/2J × Balb/c SCID F1 mice. The note with it: L1210 leukemia-bearing mice.
Data set [6] in a line: Reduction by sodium ascorbate, RP-HPLC. The note with it: 15-fold excess sodium ascorbate. Format: physicochemical.
Data set [7] is described as follows: Platinum concentration in mouse tissues and serum by ICP-MS. Format: in vivo, Balb/c mice. Particulars: for serum platinum level: CT-26 mice.
Data set [8] is described as follows: Lipophilicity by RP-HPLC retention factors. Format: physicochemical. Particulars: for log kw: 0.1% TFA water/MeOH, values extrapolated to 0% MeOH; for log k30: mobile phase containing 30% MeOH.
The test system of data set [9] is CH1 (ovarian carcinoma). Briefly: MTT cytotoxicity assay, CH1. The note with it: CH1 cells. Format: cell-based, human. The gist of the method:
as §1

Data set [10] relates to SW480 (colon carcinoma). Particulars: read-out: IC50, 96 h SW480; MTT assay, exposure 96 h; cited from earlier work.
In data set [11] the test system is CH1 (ovarian carcinoma). Particulars: read-out: IC50, 96 h CH1; MTT assay, exposure 96 h; cited from earlier work.
In data set [12] the test system is A549 (nonsmall cell lung cancer). Particulars: read-out: IC50, 96 h A549; MTT assay, exposure 96 h; cited from earlier work.
The mark [13] stands for this setting: 30 mg/kg i.p. days 4, 7, 11, 14, day 15.
Where [14] appears, read: 9 mg/kg i.v. days 4, 7, 11, 14, day 15.

Marks after values point to notes of the source that are not given here.

Regarding “(OC-6-22)-((1R,2R)-Diaminocyclohexane)bis(malonato)-platinum(IV) [4b]”, in data set [1] (versus 1b, 2b and 3b), the “times more active than 1b, 2b, and 3b” value was “at least 8 times”. Moreover, the “times more active than 5b” value in data set [1] (versus 5b) stood at 6 times. In addition, the “tolerability / signs of toxicity (fatigue, weight loss)” value in [2] is on record as “well-tolerated with no signs of toxicity”. The compound further yielded an aqueous solubility in data set [3] above 15 mM. In data set [4], the “decomposition after 24 h of incubation in PBS solution” value is on record as “no decomposition products were observed”. In addition, in data set [5] (10 mg/kg i.p. on days 1, 5, 9), the effect on survival result was “no effect on the survival”. The mice being cured in data set [5] (30 mg/kg i.p. on days 1, 5, 9, n = 4) was 3/4. In addition, in [6] (PBS pH 7.4, 37 °C, after 20 h), the “complex still in its native form” value is “more than 90%”. In data set [6] (unbuffered water, 37 °C, after 24 h), the complex intact is given as ~ 95%. Besides, the serum platinum level in data set [7] (30 mg/kg i.p. days 4, 7, 11, 14, 24 h after last application) is reported as ~ 3 μg/mL. Besides, in [7] (setting [13]), the platinum in kidney is on record as ~ 10.5 μg/g, the platinum in liver was ~ 15 μg/g, the platinum in lung is reported as ~ 5 μg/g and the “platinum in sciatic nerve” value is recorded as ~ 1.8 μg/g. The “platinum in tumor tissue” value in data set [7] (setting [13]) was ~ 5 μg/g. Moreover, in data set [7] (4b 30 mg/kg i.p. versus oxaliplatin 9 mg/kg i.v., 24 h after last application), the “serum platinum circulation compared to oxaliplatin-treated mice” value came to 10 times. In addition, in data set [8], the log kw is −0.11 ± 0.01 and the “log k30” value is on record as −0.65 ± 0.02. The “times more potent than 1b” value in data set [9] (versus 1b) came out at 4 times. In addition, the “times more potent than 2b” value in data set [9] (versus 2b) worked out at 12 times. Further, the “potency relative to 3b” value in data set [9] (versus 3b) is given as “twice as potent”. For the same compound, the “activity relative to 5b” value in data set [9] (versus 5b) is “same activity”.

For `CC(=O)[O][Pt]([NH2])([Cl])([Cl])([NH]C1CCCCC1)[O]C(C)=O` [satraplatin, reference compound], in data set [8], the log kw is 1.63 ± 0.04 and the “log k30” value came out at 0.68 ± 0.01.

For `CCN.CCN.O=C([O-])CC(=O)[O-].O=C([O-])CC(=O)[O-].[Pt+4]` [2b, (OC-6-22)-Bis(ethylamine)bis(malonato)platinum(IV)], in data set [4], the “decomposition after 24 h of incubation in PBS solution” value is listed as below 10%.

Regarding `O=C1[O][Pt]2([NH][C@@H]3CCCC[C@H]3[NH]2)[O]C1=O` [oxaliplatin, reference compound], the IC50 is 290 ± 50 nM in data set [10], 180 ± 10 nM in data set [11] and 980 ± 210 nM in data set [12]. In data set [7] (9 mg/kg i.v. days 4, 7, 11, 14, 24 h after last application), the serum platinum level was ~ 0.3 μg/mL. Also, in data set [7] (setting [14]), the platinum in kidney is reported as ~ 4.5 μg/g. Also, the platinum in liver in [7] (setting [14]) is recorded as ~ 2 μg/g.

Regarding `N.N.O=C([O-])C1(C(=O)[O-])CCC1.[Pt+2]` [carboplatin, reference compound], in [8], the log kw is listed as −0.36 ± 0.04^c and the “log k30” value is −0.80 ± 0.01. Also, the half-inhibitory concentration (IC50) in data set [12] was 91000 ± 10000 nM.

For `NCCN.O=C1[O][Pt]2([O]C(=O)C13CCC3)[O]C(=O)C1(CCC1)C(=O)[O]2` [1d, (OC-6-22)-Bis(1,1-cyclobutanedicarboxylato)ethane-1,2-diamineplatinum(IV)], in data set [8], the log kw is reported as 1.28 ± 0.01 and the “log k30” value is reported as 0.28 ± 0.01.
